Measured values as given in ChEMBL document CHEMBL1137547, “Synthesis and antifungal activities of novel 2-aminotetralin derivatives” (2007).
Converted amounts (≈) assume the structure as drawn.

Tests used:
Format in all cases: functional
Aspergillus fumigatus = assay: Antifungal activity against Aspergillus fumigatus
How it was run: (§1)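 NCCLS broth serial dilution in RPMI 1640 buffered with 0.165 M MOPS. Compounds were dissolved in DMSO and serially diluted in medium. Strains came from ATCC or clinical isolates. The growth MIC for filamentous fungi was read at 7 d, taken as the lowest concentration giving ≥80% turbidity inhibition versus the growth control.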

Microsporum = assay: Antifungal activity against Microsporum gypseum
How it was run: (§2)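 Dermatophytes were tested by NCCLS serial dilution in RPMI 1640 with 0.165 M MOPS and incubated at 28 °C. Compounds were dissolved in DMSO and diluted in medium. Strains came from ATCC or clinical isolates. The MIC was read at 7 d as the lowest concentration reducing turbidity by ≥80% relative to the drug-free control.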

Fonsecaea compacta = assay: Antifungal activity against Fonsecaea compacta; how it was run: as §1
Candida albicans = assay: Antifungal activity against Candida albicans after 24 hrs
How it was run: (§3)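 Candida yeasts were tested by NCCLS microdilution in RPMI 1640 buffered with 0.165 M MOPS and incubated at 35 °C. Compounds were dissolved in DMSO and serially diluted in medium. Isolates came from ATCC or the clinic. The MIC was read at 24 h as the lowest concentration achieving ≥80% growth inhibition versus the control.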

Trichophyton rubrum = assay: Antifungal activity against Trichophyton rubrum; how it was run: as §2
Cryptococcus neoformans = assay: Antifungal activity against Cryptococcus neoformans after 72 hrs
How it was run: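 Cryptococcus neoformans was tested by NCCLS serial dilution in MOPS-buffered (0.165 M) RPMI 1640 at 35 °C. Compounds were dissolved in DMSO and diluted in medium. The MIC was read at 72 h as the lowest concentration giving turbidity inhibition of ≥80% relative to the growth control.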

Candida parapsilosis = assay: Antifungal activity against Candida parapsilosis after 24 hrs; conditions: Lodderomyces parapsilosis; how it was run: as §3

Structure (SMILES)	MIC (Aspergillus fumigatus)	MIC (Microsporum)	MIC (Fonsecaea compacta)	MIC (Candida albicans)	MIC (Trichophyton rubrum)	MIC (Cryptococcus neoformans)	MIC (Candida parapsilosis)
Oc1cccc2c1CC(NCc1ccccc1)CC2 (centres undefined)	> 64 µM	32 µM (≈ 8.11 µg/mL)	32 µM (≈ 8.11 µg/mL)	64 µM (≈ 16.2 µg/mL)	0.5 µM (≈ 0.127 µg/mL)	> 64 µM	> 64 µM
CCCCCCCCCCCCCCCCCCNC1CCc2c(cccc2OC)C1 (centres undefined)	> 64 µM	16 µM (≈ 6.88 µg/mL)	64 µM (≈ 27.5 µg/mL)	> 64 µM	32 µM (≈ 13.8 µg/mL)	> 64 µM	> 64 µM
CCCCCCCCCCCCCCCCCCNC1CCc2cc(OC)ccc2C1 (centres undefined)	> 64 µM	> 64 µM	> 64 µM	64 µM (≈ 27.5 µg/mL)	8 µM (≈ 3.44 µg/mL)	> 64 µM	> 64 µM
CCCCCCCCCCCCCCCCCCNC1CCc2ccc(OC)cc2C1 (centres undefined)	> 64 µM	64 µM (≈ 27.5 µg/mL)	> 64 µM	> 64 µM	8 µM (≈ 3.44 µg/mL)	> 64 µM	> 64 µM
CCCCCCCCCCCCCCCCCCNC1CCc2cccc(OC)c2C1 (centres undefined)	> 64 µM	64 µM (≈ 27.5 µg/mL)	> 64 µM	> 64 µM	2 µM (≈ 0.859 µg/mL)	64 µM (≈ 27.5 µg/mL)	> 64 µM
CCCCCCCCCCCCCCCCCCNC1CCc2c(O)cccc2C1 (centres undefined)	> 64 µM	> 64 µM	> 64 µM	64 µM (≈ 26.6 µg/mL)	16 µM (≈ 6.65 µg/mL)	> 64 µM	> 64 µM
CCCCCCCCCCCCCCCCCCNC1CCc2cc(O)ccc2C1 (centres undefined)	> 64 µM	64 µM (≈ 26.6 µg/mL)	> 64 µM	32 µM (≈ 13.3 µg/mL)	8 µM (≈ 3.33 µg/mL)	> 64 µM	> 64 µM
CCCCCCCCCCCCCCCCCCNC1CCc2ccc(O)cc2C1 (centres undefined)	> 64 µM	> 64 µM	64 µM (≈ 26.6 µg/mL)	16 µM (≈ 6.65 µg/mL)	2 µM (≈ 0.831 µg/mL)	> 64 µM	> 64 µM
Oc1ccc2c(c1)CCC(NCc1ccccc1)C2 (centres undefined)	> 64 µM	> 64 µM	> 64 µM	64 µM (≈ 16.2 µg/mL)	8 µM (≈ 2.03 µg/mL)	> 64 µM	> 64 µM
Oc1cccc2c1CCC(Nc1ccccc1)C2 (centres undefined)	> 64 µM	> 64 µM	> 64 µM	> 64 µM	8 µM (≈ 1.91 µg/mL)	> 64 µM	> 64 µM
COc1cccc2c1CC(NCc1ccccc1)CC2 (centres undefined)	> 64 µM	4 µM (≈ 1.07 µg/mL)	> 64 µM	> 64 µM	32 µM (≈ 8.56 µg/mL)	> 64 µM	> 64 µM
Oc1cccc2c1CCC(NCc1ccccc1)C2 (centres undefined)	> 64 µM	> 64 µM	> 64 µM	64 µM (≈ 16.2 µg/mL)	0.125 µM (≈ 0.0317 µg/mL)	> 64 µM	> 64 µM
COc1ccc(NC2CCc3cccc(OC)c3C2)cc1 (centres undefined)	> 64 µM	16 µM (≈ 4.53 µg/mL)	> 64 µM	> 64 µM	32 µM (≈ 9.07 µg/mL)	> 64 µM	> 64 µM
COc1cccc2c1CCC(Nc1ccccc1)C2 (centres undefined)	> 64 µM	32 µM (≈ 8.11 µg/mL)	> 64 µM	> 64 µM	2 µM (≈ 0.507 µg/mL)	> 64 µM	> 64 µM
COc1ccc2c(c1)CCC(Nc1ccccc1)C2 (centres undefined)	> 64 µM	32 µM (≈ 8.11 µg/mL)	> 64 µM	> 64 µM	0.5 µM (≈ 0.127 µg/mL)	> 64 µM	> 64 µM
COc1ccc(NC2CCc3ccc(O)cc3C2)cc1 (centres undefined)	> 64 µM	32 µM (≈ 8.62 µg/mL)	> 64 µM	> 64 µM	0.5 µM (≈ 0.135 µg/mL)	> 64 µM	64 µM (≈ 17.2 µg/mL)
COc1ccc2c(c1)CC(Nc1ccccc1)CC2 (centres undefined)	> 64 µM	64 µM (≈ 16.2 µg/mL)	> 64 µM	> 64 µM	4 µM (≈ 1.01 µg/mL)	64 µM (≈ 16.2 µg/mL)	> 64 µM
Oc1cccc2c1CC(Nc1ccccc1)CC2 (centres undefined)	> 64 µM	32 µM (≈ 7.66 µg/mL)	64 µM (≈ 15.3 µg/mL)	> 64 µM	4 µM (≈ 0.957 µg/mL)	32 µM (≈ 7.66 µg/mL)	> 64 µM
CCCCCCCCCCCCCCNC1CCc2ccc(OC)cc2C1 (centres undefined)	> 64 µM	4 µM (≈ 1.49 µg/mL)	64 µM (≈ 23.9 µg/mL)	4 µM (≈ 1.49 µg/mL)	0.0625 µM (≈ 0.0234 µg/mL)	16 µM (≈ 5.98 µg/mL)	> 64 µM
CCCCCCCCCCCCCCNC1CCc2cccc(OC)c2C1 (centres undefined)	> 64 µM	2 µM (≈ 0.747 µg/mL)	32 µM (≈ 12 µg/mL)	4 µM (≈ 1.49 µg/mL)	0.5 µM (≈ 0.187 µg/mL)	32 µM (≈ 12 µg/mL)	16 µM (≈ 5.98 µg/mL)
COc1ccc2c(c1)CCC(Nc1ccc(Cl)cc1)C2 (centres undefined)	> 64 µM	16 µM (≈ 4.6 µg/mL)	> 64 µM	> 64 µM	1 µM (≈ 0.288 µg/mL)	> 64 µM	> 64 µM

Structure (SMILES)	MIC (Aspergillus fumigatus)	MIC (Microsporum)	MIC (Fonsecaea compacta)	MIC (Candida albicans)	MIC (Trichophyton rubrum)	MIC (Cryptococcus neoformans)	MIC (Candida parapsilosis)
COc1cccc2c1CC(Nc1ccccc1)CC2 (centres undefined)	> 64 µM	32 µM (≈ 8.11 µg/mL)	> 64 µM	> 64 µM	4 µM (≈ 1.01 µg/mL)	> 64 µM	> 64 µM
CCCCCCCCCCCCCCNC1CCc2c(O)cccc2C1 (centres undefined)	> 64 µM	4 µM (≈ 1.44 µg/mL)	> 64 µM	8 µM (≈ 2.88 µg/mL)	0.5 µM (≈ 0.18 µg/mL)	8 µM (≈ 2.88 µg/mL)	> 64 µM
CCCCCCCCCCCCCCNC1CCc2cc(O)ccc2C1 (centres undefined)	> 64 µM	2 µM (≈ 0.719 µg/mL)	> 64 µM	2 µM (≈ 0.719 µg/mL)	0.5 µM (≈ 0.18 µg/mL)	> 4 µM	32 µM (≈ 11.5 µg/mL)
Oc1ccc2c(c1)CC(Nc1ccccc1)CC2 (centres undefined)	> 64 µM	16 µM (≈ 3.83 µg/mL)	32 µM (≈ 7.66 µg/mL)	32 µM (≈ 7.66 µg/mL)	8 µM (≈ 1.91 µg/mL)	16 µM (≈ 3.83 µg/mL)	> 64 µM
COc1ccc2c(c1)CCC(NCc1ccccc1)C2 (centres undefined)	> 64 µM	> 64 µM	> 64 µM	30 µM (≈ 8.02 µg/mL)	16 µM (≈ 4.28 µg/mL)	> 64 µM	> 64 µM
COc1ccc(NC2CCc3cccc(O)c3C2)cc1 (centres undefined)	> 64 µM	16 µM (≈ 4.31 µg/mL)	> 64 µM	> 64 µM	2 µM (≈ 0.539 µg/mL)	> 64 µM	> 64 µM
COc1ccc2c(c1)CC(NCc1ccccc1)CC2 (centres undefined)	> 64 µM	> 64 µM	> 64 µM	64 µM (≈ 17.1 µg/mL)	4 µM (≈ 1.07 µg/mL)	> 64 µM	> 64 µM
Oc1ccc2c(c1)CC(NCc1ccccc1)CC2 (centres undefined)	> 64 µM	> 64 µM	> 64 µM	64 µM (≈ 16.2 µg/mL)	16 µM (≈ 4.05 µg/mL)	> 64 µM	> 64 µM
COc1ccc(NC2CCc3cc(OC)ccc3C2)cc1 (centres undefined)	> 64 µM	8 µM (≈ 2.27 µg/mL)	> 64 µM	> 64 µM	8 µM (≈ 2.27 µg/mL)	> 64 µM	> 64 µM
CCCCCCCCCCCCCCNC1CCc2ccc(O)cc2C1 (centres undefined)	> 64 µM	4 µM (≈ 1.44 µg/mL)	8 µM (≈ 2.88 µg/mL)	4 µM (≈ 1.44 µg/mL)	0.5 µM (≈ 0.18 µg/mL)	8 µM (≈ 2.88 µg/mL)	4 µM (≈ 1.44 µg/mL)
COc1ccc(NC2CCc3c(O)cccc3C2)cc1 (centres undefined)	> 64 µM	16 µM (≈ 4.31 µg/mL)	> 64 µM	> 64 µM	0.25 µM (≈ 0.0673 µg/mL)	> 64 µM	32 µM (≈ 8.62 µg/mL)
COc1ccc(NC2CCc3cc(O)ccc3C2)cc1 (centres undefined)	> 64 µM	16 µM (≈ 4.31 µg/mL)	> 64 µM	> 64 µM	0.5 µM (≈ 0.135 µg/mL)	64 µM (≈ 17.2 µg/mL)	64 µM (≈ 17.2 µg/mL)
COc1ccc2c(c1)CC(Nc1ccc(Cl)cc1)CC2 (centres undefined)	> 64 µM	16 µM (≈ 4.6 µg/mL)	> 64 µM	> 64 µM	16 µM (≈ 4.6 µg/mL)	> 64 µM	> 64 µM
CCCCCCCCCCCCCCNC1CCc2cc(OC)ccc2C1 (centres undefined)	> 64 µM	> 64 µM	> 64 µM	32 µM (≈ 12 µg/mL)	16 µM (≈ 5.98 µg/mL)	64 µM (≈ 23.9 µg/mL)	> 64 µM
Oc1ccc2c(c1)CCC(Nc1ccccc1)C2 (centres undefined)	> 64 µM	32 µM (≈ 7.66 µg/mL)	64 µM (≈ 15.3 µg/mL)	64 µM (≈ 15.3 µg/mL)	8 µM (≈ 1.91 µg/mL)	64 µM (≈ 15.3 µg/mL)	64 µM (≈ 15.3 µg/mL)
COc1ccc(NC2CCc3ccc(OC)cc3C2)cc1 (centres undefined)	> 64 µM	16 µM (≈ 4.53 µg/mL)	64 µM (≈ 18.1 µg/mL)	> 64 µM	0.5 µM (≈ 0.142 µg/mL)	> 64 µM	> 64 µM
CCCCCCCCCCCCCCCCCCNC1CCc2cccc(O)c2C1 (centres undefined)	> 64 µM	> 64 µM	64 µM (≈ 26.6 µg/mL)	> 64 µM	2 µM (≈ 0.831 µg/mL)	> 64 µM	> 64 µM
COc1ccc(NC2CCc3c(cccc3OC)C2)cc1 (centres undefined)	> 64 µM	8 µM (≈ 2.27 µg/mL)	> 64 µM	> 64 µM	2 µM (≈ 0.567 µg/mL)	> 64 µM	> 64 µM
CCCCCCCCCCCCCCNC1CCc2cccc(O)c2C1 (centres undefined)	16 µM (≈ 5.75 µg/mL)	4 µM (≈ 1.44 µg/mL)	16 µM (≈ 5.75 µg/mL)	16 µM (≈ 5.75 µg/mL)	0.125 µM (≈ 0.0449 µg/mL)	32 µM (≈ 11.5 µg/mL)	64 µM (≈ 23 µg/mL)
COc1cccc2c1CCC(Nc1ccc(Cl)cc1)C2 (centres undefined)	> 64 µM	16 µM (≈ 4.6 µg/mL)	> 64 µM	> 64 µM	2 µM (≈ 0.576 µg/mL)	> 64 µM	> 64 µM
COc1cccc2c1CCC(NCc1ccccc1)C2 (centres undefined)	> 64 µM	64 µM (≈ 17.1 µg/mL)	32 µM (≈ 8.56 µg/mL)	32 µM (≈ 8.56 µg/mL)	16 µM (≈ 4.28 µg/mL)	64 µM (≈ 17.1 µg/mL)	> 64 µM
